Measurements reported in article PMC3113562 (Nucleic Acids Research, 2011).
Where two headings read alike, the source gives them in different places.

Assays:
[1] = target: T1, human 8-oxoguanine DNA glycosylase (OGG1) (Homo sapiens, UniProt O15527); assay type: biochemical; settings: for ΔΔG° cognate vs non-cognate ligand: from ratio of Ki values, T = 310 K; for increase in the affinity for OGG1 vs the corresponding non-cognate ligand: ratio of Ki (KM) values, vs dGMP, ss G11 or ds G11
Summary of the method: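 Recombinant human OGG1 from E. coli BL21(DE3), with active enzyme titrated by burst-phase kinetics. Reaction: 0.5 nM enzyme and 22 nM (2 × KM) oxoG ds substrate in 50 mM Tris–HCl pH 7.5, 100 mM NaCl, 1 mM EDTA, 1 mM DTT, 37°C, 2–10 min, NaOH-quenched. Competitor spans 0.1–10 × I50. Ki = I50/3; ΔG° = –RT ln Kd (310 K); ΔΔG° from differences.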

[2] = target: T1, human 8-oxoguanine DNA glycosylase (OGG1); settings: cited from earlier work
[3] = tested on: E. coli 8-oxoguanine DNA glycosylase (Fpg); settings: read-out: Ki (Fpg); cited from earlier work
[4] = read-out: Ki (affinity for OGG1)

T1 sequence (O15527 whole entry): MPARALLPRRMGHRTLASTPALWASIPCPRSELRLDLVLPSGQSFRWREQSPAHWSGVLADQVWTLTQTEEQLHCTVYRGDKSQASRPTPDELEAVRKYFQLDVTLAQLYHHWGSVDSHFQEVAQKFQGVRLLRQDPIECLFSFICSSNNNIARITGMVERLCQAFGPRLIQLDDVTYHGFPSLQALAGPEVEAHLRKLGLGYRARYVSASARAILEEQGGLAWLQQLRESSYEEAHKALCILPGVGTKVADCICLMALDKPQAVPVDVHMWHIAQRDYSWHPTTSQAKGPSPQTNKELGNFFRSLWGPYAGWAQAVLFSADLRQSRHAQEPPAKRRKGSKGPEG

Row | Ki [1, 4] | ΔΔG° cognate vs non-cognate ligand [1] | increase in the affinity for OGG1 vs the corresponding non-cognate ligand [1] | Molecule | cleavage by OGG1 [2] | also measured
1 | 130 µM |  |  | r(pC)10 |  | 
2 | 0.08 µM | ~-3.3 kcal/mol | 250 fold | dCdp(TCTCCCTTCXCTCCTTTCCTCT) [OG11] | not cleaved | 
3 |  |  |  | O=P(O)(O)O [Pi, orthophosphate, reference compound] |  | Ki [1]: 68000 µM
4 |  | -0.8 kcal/mol | 4.1 fold | Nc1nc2c([nH]c(=O)n2[C@H]2C[C@H](O)[C@@H](COP(=O)(O)O)O2)c(=O)[nH]1 [oxo-dGMP, reference compound] | not cleaved | tighter binding than one non-cognate d(pN)n unit within DNA ([1]; vs extrapolated Ki = 12 mM): ~7.5 fold
5 | 140 µM |  |  | r(pA)10 |  | 

Row | Molecule | Ki [1, 4] | ΔΔG° cognate vs non-cognate ligand [1] | increase in the affinity for OGG1 vs the corresponding non-cognate ligand [1] | cleavage by OGG1 [2] | also measured
6 | dCdp(TCTCCCTTCGCTCCTTTCCTCT) (5'-dC with phosphate prefix in name, chemistry otherwise not given here) [G11] | 20 µM |  |  |  | Ki [3]: 10 µM
